Results from ChEMBL document CHEMBL1152436, “Synthesis, biological evaluation, and three-dimensional in silico pharmacophore model for sigma(1) receptor ligands based on a series of substituted benzo[d]oxazol-2(3H)-one derivatives” (J Med Chem, 2009).

Key:
[1] = molecular target: Sigma non-opioid intracellular receptor 1 (Rattus norvegicus, UniProt Q9R0C9); experiment: Displacement of [3H](+)-pentazocine from sigma1 receptor in rat liver membrane by liquid scintillation counting; format: cell membranes
Sequence of Sigma non-opioid intracellular receptor 1 (Q9R0C9 whole entry): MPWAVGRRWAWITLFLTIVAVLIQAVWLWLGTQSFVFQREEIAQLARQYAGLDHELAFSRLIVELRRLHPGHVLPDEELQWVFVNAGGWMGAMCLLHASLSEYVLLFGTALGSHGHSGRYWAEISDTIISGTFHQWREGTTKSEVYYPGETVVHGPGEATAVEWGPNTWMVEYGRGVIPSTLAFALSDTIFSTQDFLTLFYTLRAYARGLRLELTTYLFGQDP

[2] = Displacement of [3H]DTG from sigma2 receptor in rat liver membrane by liquid scintillation counting; format: cell membranes
Summary of the method: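 Rat liver homogenate (150 μg) incubated 120 min at room temperature with 3 nM [3H]DTG in 50 mM Tris-HCl pH 8.0. σ1 sites masked with 100 nM (+)-pentazocine; nonspecific binding with 10 μM haloperidol. At least 11 ligand concentrations, 0.1% final DMSO. Filtration on PEI-soaked GF/B filters. IC50 and nH from four-parameter fit, 2–4 determinations in duplicate, mean ± SEM.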

Row | Structure (SMILES) | Ki [1] [nM] | Ki [2] [nM]
1 | Cc1ccccc1CN1CCC(Cn2c(=O)oc3ccccc32)CC1 | 29.8 | 
2 | Cc1ccc(CN2CCC(Cn3c(=O)oc4ccccc43)CC2)cc1 | 3.07 | 
3 | Cc1ccc(CN(C)CCCn2c(=O)oc3ccccc32)cc1 | 871 | 991
4 | COc1ccccc1CN(C)CCCn1c(=O)oc2ccccc21 | 1950 | 192
5 | COc1ccc(CN(C)CCCn2c(=O)oc3ccccc32)cc1 | 83 | 2600
6 | Cc1ccc(CN(C)CCCCn2c(=O)oc3ccccc32)cc1 | 97 | 22.9
7 | CN(CCCn1c(=O)oc2ccccc21)Cc1ccccc1Cl | 2490 | 456
8 | Cc1ccc(CN2CCC(C(=O)Nc3ccccc3)CC2)cc1 | 105 | 
9 | CN(CCCCn1c(=O)oc2ccccc21)Cc1ccccc1Cl | 843 | 37.4
10 | CN(CCCCn1c(=O)oc2ccccc21)Cc1ccc(Cl)cc1 |  | 36.2
11 | CN(CCCCn1c(=O)oc2ccccc21)Cc1cccc(Cl)c1 | 302 | 
12 | O=C(Nc1ccccc1)C1CCN(Cc2ccccc2)CC1 | 48.1 | 
13 | CN(CCCn1c(=O)oc2ccccc21)Cc1cccc(Cl)c1 | 3230 | 1120
14 | CN(CCCCn1c(=O)oc2ccccc21)Cc1ccccc1 |  | 120
15 | COc1ccc(CN(C)CCCCn2c(=O)oc3ccccc32)cc1 | 21 | 20.8
16 | O=C(Nc1ccccc1)C1CCN(Cc2ccc(Cl)cc2)CC1 | 45 | 
17 | COc1ccccc1CN(C)CCCCn1c(=O)oc2ccccc21 | 594 | 
18 | CN(CCCn1c(=O)oc2ccccc21)Cc1ccc(Cl)cc1 |  | 456
19 | Cc1ccc(CN2CCC(C(=O)NCc3ccccc3)CC2)cc1 | 69.4 | 
20 | Cc1ccc(CN(C)CCCCn2c(=O)oc3ccccc32)c(C)c1 | 239 | 6.94
21 | Cc1cccc(CN(C)CCCCn2c(=O)oc3ccccc32)c1 | 102 | 31.8
22 | Cc1cccc(CN(C)CCCn2c(=O)oc3ccccc32)c1 | 1830 | 2720
23 | CN(CCCn1c(=O)oc2ccccc21)Cc1ccccc1 |  | 1120
24 | Cc1ccccc1CN(C)CCCn1c(=O)oc2ccccc21 | 901 | 1350
25 | COc1cccc(CN(C)CCCn2c(=O)oc3ccccc32)c1 | 8550 | 2130
26 | Cc1ccc(CN(C)CCCn2c(=O)oc3ccccc32)c(C)c1 | 1830 | 2060
27 | COc1cccc(CN(C)CCCCn2c(=O)oc3ccccc32)c1 | 297 | 187
28 | CC(C)=CCN1CC[C@]2(C)c3cc(O)ccc3C[C@H]1[C@H]2C [(+)-PENTAZOCINE] |  | 327
29 | Cc1ccccc1NC(=N)Nc1ccccc1C [DITOLYLGUANIDINE] |  | 130
30 | O=C(CCCN1CCC(O)(c2ccc(Cl)cc2)CC1)c1ccc(F)cc1 [HALOPERIDOL] |  | 235
